Bioassay records from PubChem.
The list is not random: actives were taken first. Their share in the collection is about 1.7%.
UBC13 polyUb: inhibitors of human UBC13 polyubiquitin chain formation; AID 485273; TR-FRET; inhibition, % at 20 µM; 330,000 tested, 0.47% active; in the data active = inhibition above about 45%, passing the limit was not always enough
ZTA counter: blocks Epstein-Barr virus ZTA, an EBNA-1 counter-screen | 320,000 tested, 0.15% active | inhibition, % at 11 µM | P03206 | AID 2234 | ZTA-DNA binding, fluorescence polarization; in the data active = inhibition above about 33%
Apaf1 inhib: inhibitors of human Apaf-1 apoptosome. O14727. reconstituted apoptosome caspase-3 activity, DEVD-Rh110 fluorescence. inhibition, % at 20 µM. 330,000 tested, 0.71% active. AID 489030; active = inhibition of at least 40% at 20 µM
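Assay system – apoptosome proteins · Medium – Hepes buffer, pH 7.5 · Also added – cytochrome c with DEVD-Rh110 · Timing – 30 min compound preincubation, 50 min activation, room temperature · Detection – Rh110 fluorescence, excitation 480 nm, emission 540 nm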
EBNA-1 inh: blocks EBNA-1 binding to DNA. AID 1950. inhibition, % at 14.8 µM. EBNA-1 DNA binding, fluorescence polarization. 300,000 tested, 0.34% active; in the data active = inhibition above about 28%
PREPL inhibitor: human PREPL enzyme inhibition | Q4J6C6 | recombinant PREPL, fluorescence polarization activity-based probe | inhibition, % at 5.96 µM | 320,000 tested, 0.68% active | AID 2751
PREPL inh cf: human PREPL inhibition, confirmation; shares compounds with PREPL inhibitor; recombinant PREPL, fluorescence polarization activity probe; inhibition, % at 5.96 µM; 2,000 tested, 67% active
Each line names hits and unclear results; the compound was inactive in the other large screens (follow-up assays come after a bar, where shown). Rule as the data show it, unless noted: active = inhibition above about 43%; inactive = the rest.

CCN1CCc2c(C#N)c(N3CCCCC3)nc(NCc3ccccc3)c2C1	none
COc1ccccc1C(=O)Nc1ccc2nc(SCC(=O)N(C)C)sc2c1	none
O=C(COc1ccc2ccc(=O)oc2c1)Nc1ccc(CCO)cc1	none
O=C(CSc1nc2ccc(NC(=O)c3ccccc3C(=O)O)cc2s1)Nc1ccc(F)c([N+](=O)[O-])c1	PREPL inhibitor 51 | PREPL inh cf inactive
COc1ccc(-c2c(-c3ccccc3)c(C(=O)C(=O)NCCCN(C)C)n3ccc4cc(OC)c(OC)cc4c23)cc1OC	PREPL inhibitor 46 | PREPL inh cf 52
COc1ccccc1N1CCN(C(=O)c2cc3c(=O)n4cccc(C)c4nc3s2)CC1	none
O=C(Cc1ccccc1)Nc1cccc(N2CCCC2)c1	PREPL inhibitor 51 | PREPL inh cf inactive
CCOc1ccc(-c2cc(C(=O)NCCCn3ccnc3)c3ccccc3n2)cc1	none
Cc1oc2c(CN3CCCCC3C)c(O)ccc2c(=O)c1-c1ccccc1 (stereo not given)	none
CCOC(=O)C1(C(C)(C)CC)CC(CSc2nc3ccccc3[nH]2)OC1=O (stereo not given)	none
COCCOC(=O)c1c(N)n(CCCN2CCOCC2)c2nc3ccccc3nc12	none
COc1ccc(N2CCN(c3cc(C)nc4ccc(OC)cc34)CC2)cc1	PREPL inhibitor 43 | PREPL inh cf 50
O=C(Nc1ccccc1)C1=C[C@@H](c2coc3ccccc3c2=O)C[C@@H](OCc2ccc(CO)cc2)O1	PREPL inhibitor 49 | PREPL inh cf 48
O=C(CCN1C(=O)S/C(=C\C=C\c2ccccc2)C1=O)Nc1ccc(O)cc1	PREPL inhibitor 43 | PREPL inh cf inactive
CCN(CCN(C)C)C(=O)C1CCN(S(=O)(=O)c2c(C)noc2/C=C/c2ccccc2F)CC1	PREPL inhibitor 44 | PREPL inh cf inactive
CCOc1cccc(C(c2c(C)n(C)n(-c3ccccc3)c2=O)c2c(C)n(C)n(-c3ccccc3)c2=O)c1OC	none
O=C(COc1ccccc1[N+](=O)[O-])Nc1ccc(N2CCN(C(=O)c3cccs3)CC2)cc1	PREPL inhibitor 44 | PREPL inh cf 64
COCCN1CCCC(CNCc2cn(C)nc2-c2ccc(Oc3ccccc3)cc2)C1 (stereo not given)	PREPL inhibitor 43 | PREPL inh cf inactive
Cc1c(Cl)c([N+](=O)[O-])nn1CCCC(=O)Nc1cccc(Cl)c1Cl	PREPL inhibitor 47 | PREPL inh cf inactive
O=C(Cc1ccccc1)Nc1ccc(N2CCCC2)cc1	PREPL inhibitor 60 | PREPL inh cf inactive
COc1ccc(NC(=O)NCCCN2CCN(c3ccccc3F)CC2)cc1	PREPL inhibitor 49 | PREPL inh cf inactive
CN(C)CCCN(C(=O)c1ccc2c(c1)CCCC2)c1nc2c(F)cccc2s1	none
NC(=O)[C@@H]1CCCNc2c(I)cc([N+](=O)[O-])cc2C(=O)N[C@@H](CCCN=C(N)N)C(=O)N[C@@H](CCCN=C(N)N)C(=O)N1	Apaf1 inhib 41, PREPL inhibitor 61 | PREPL inh cf 59
CCCn1c(N2CCN(C(=O)NCc3ccccc3)CC2)nc2ccccc21	none
Cc1cc(C)cc(NC(=O)CCNS(=O)(=O)c2cc(Br)cnc2N)c1	none
COc1ccc(-c2nnsc2N2C(=O)c3ccccc3C2=O)cc1	none
O=C(CCN1C(=O)/C(=C\c2cccs2)SC1=S)NC1=NCCS1	none
CN(C)S(=O)(=O)c1cccc(-c2csc(=Nc3ccccc3)n2CCCN2CCOCC2)c1	PREPL inhibitor 56 | PREPL inh cf 55
O=C(COC(=O)C1CCN(S(=O)(=O)c2cccs2)CC1)c1ccc2c(c1)OCCO2	none
Cc1ccc2nsnc2c1N	none
CC(=O)N1CCN(c2ccc(NC(=O)COc3ccc(Cl)cc3Cl)cc2)CC1	PREPL inhibitor 53 | PREPL inh cf 54
O=C(C[n+]1ccc2ccccc2c1)c1cccc2ccccc12	PREPL inhibitor 52 | PREPL inh cf inactive
O=C(c1cccc([N+](=O)[O-])c1)N1CCN(c2ccc(Cl)cc2)CC1	PREPL inhibitor 51 | PREPL inh cf inactive
Cc1ccc(C(=O)C[n+]2ccc3ccccc3c2)cc1	none
COc1cc(/C=C2/C(=O)NN(c3ccc(Cl)c(Cl)c3)C2=O)cc([N+](=O)[O-])c1O	PREPL inhibitor 53 (no result: UBC13 polyUb, Apaf1 inhib) | PREPL inh cf inactive
COc1ccccc1NC(=O)N(CCN(C)C)Cc1cc2cc(C)ccc2[nH]c1=O	none
CCC(=O)Nc1ccc(N2CCN(C(=O)c3cccs3)CC2)cc1	none
CC(C)=CCC/C(C)=C/CNC(=O)CC1C[C@H](C(=O)N2CCOCC2)[C@@]2(C)c3[nH]c4ccccc4c3CCN2C1=O (stereo not given in full)	PREPL inhibitor 57 (no result: ZTA counter, EBNA-1 inh) | PREPL inh cf inactive
CCN1CCN(c2ccc(NC(=O)COc3ccc(Cl)cc3C)cc2)CC1	PREPL inhibitor 43 (no result: ZTA counter, EBNA-1 inh) | PREPL inh cf 53
COc1cc(O)c(C(CCN2CCCCC2)c2ccc(N(C)C)cc2)c(OC)c1 (stereo not given)	none
O=C(CSc1nc(=O)n(CCCN2CCOCC2)c2c1CCC2)Nc1ccc(F)cc1F	none
CCOc1ccccc1/C=C/c1onc(C)c1S(=O)(=O)N1CCC(C(=O)N(CC)CC)CC1	none
CC(C)(C)NC(=S)Nc1ccc(Nc2ccccc2)cc1	PREPL inhibitor 59 | PREPL inh cf inactive
Cn1c(C(=O)NCCN2CCN(Cc3ccccc3)CC2)cc2c(=O)n(C)c3ccccc3c21	none
COc1ccc(CCNC(=O)c2cc3c(=O)n4cccc(C)c4nc3n(CCCN3CCOCC3)c2=N)cc1	PREPL inhibitor 53 | PREPL inh cf 56
CC(=O)Nc1ccc(S(=O)(=O)NCc2ccc(C(=O)NCCCN3CCC(C)CC3)cc2)cc1	none
Cc1ccc(C(=O)NCCCNC(=O)c2ccco2)cn1	none
Cn1c(=O)[nH]c2cc(Cl)cnc21	none
CCn1c(SCc2ccc(Cl)c(Cl)c2)nnc1C(C)NC(=O)c1ccc(OC)cc1 (stereo not given)	none
Cc1cc(C)c2nc(N3C(=O)C(O)=C(C(=O)c4ccco4)C3c3ccco3)sc2c1 (stereo not given)	PREPL inhibitor 44 | PREPL inh cf 53
CC(C)(C)NC(=S)Nc1ccc(Br)cc1	none
CC(=O)/C(=N\Nc1ccccc1)Sc1nncn1C	none
COc1ccc(CNC(=O)c2c(N)n(CCCN3CCOCC3)c3nc4ccccc4nc23)cc1	Apaf1 inhib 87, PREPL inhibitor 69 | PREPL inh cf 50
O=C(Nc1ccncc1)C1c2ccccc2Oc2ccccc21	none
CCOc1ccc(S(=O)(=O)N2CC(=O)Nc3ccccc32)cc1C#N	none
CC(=O)Nc1cccc(C(=O)Nc2ccc(S(=O)(=O)NC3=NCCCCC3)cc2)c1	none
CN(C)CCNC(=O)C(=O)c1c(-c2ccccc2)cc2ccccn12	none
